Here are results for eight compounds from ChEMBL document CHEMBL1141800, “Xenia diterpenoids from the formosan soft coral Xenia blumi” (2005).

≈ marks a conversion by molar mass, not a printed value. Some results are limits rather than exact numbers.

The test system of one test is P388. The test can be described thus: Cytotoxicity against mouse P388 cells. It counts as functional. The following applies: read-out: ED50 (the source's name). A digest of the protocol: (§1)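 In vitro cytotoxicity assay against cultured HT-29 (human colon adenocarcinoma) and P-388 (mouse lymphocytic leukemia) cells; P-388 line was supplied by an outside academic lab. Potency is reported as ED50 in μg/mL.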

The test system of a further test is HT-29. In words: Cytotoxicity against human HT-29 cells. The following applies: read-out: ED50 (the source's name). In kind it is functional. A digest of the protocol:
as §1

Take `C=C1CC/C=C(\C)CC[C@@H]2/C(=C/C=C/C(C)(C)O)C(=O)OC[C@@H]12`: the figures for the EC50 with P388 and in the test on HT-29 were over 20 µg/mL and 8.7 µg/mL (≈ 27.5 µM), respectively.
Regarding `C=C1CC[C@@H]2O[C@@]2(C)CC[C@@H]2C([C@@H](OC(C)=O)[C@H](C=C(C)C)OC(C)=O)=CO[C@H](OC(C)=O)[C@@H]12`, the EC50 with P388 and in the test with HT-29 was over 20 µg/mL each time.
As for `C=C1CC(=O)/C=C(/C)CC[C@@H]2/C(=C/C=C/C(C)(C)O)C(=O)OC[C@@H]12`, the EC50 in the test with P388 was 0.2 µg/mL (≈ 0.605 µM); in the test on HT-29, 0.5 µg/mL (≈ 1.51 µM).
As for `C=C1CC[C@@H]2O[C@@]2(C)CC[C@@H]2/C(=C/C=C/C(C)(C)O)C(=O)OC[C@@H]12`, the results for the EC50 in the test on P388 and in the test on HT-29 were 4.7 µg/mL (≈ 14.1 µM) and 5.6 µg/mL (≈ 16.8 µM), respectively.
Regarding `C=C1CC[C@H](O)C(=C)CC[C@@H]2/C(=C\C=C\C(C)(C)O)COC(=O)[C@@H]12`, the EC50 amounted to 3.7 µg/mL (≈ 11.1 µM) in the test with P388 and 4.9 µg/mL (≈ 14.7 µM) with HT-29.
The like results for `C=C1CC[C@@](C)(C=O)CC[C@@H]2/C(=C\C=C\C(C)(C)O)COC(=O)[C@@H]12` were, in that order, 3.3 µg/mL (≈ 9.93 µM) and 4.6 µg/mL (≈ 13.8 µM).
On to `COC(=O)[C@@H]1[C@@H](/C(=C\C=C\C(C)(C)O)COC(C)=O)CC[C@@]2(C)C[C@]1(O)CC[C@H]2O`, for which the EC50 in the test with P388 and with HT-29 was over 20 µg/mL throughout.
Turning to `C=C1CC[C@@H]2O[C@@]2(C)CC[C@@H]2/C(=C\C=C\C(C)(C)O)C(=O)OC[C@@H]12`, the EC50 is 6.9 µg/mL (≈ 20.8 µM) with P388 and 8.6 µg/mL (≈ 25.9 µM) in the test with HT-29.
